Experimental data as given in ChEMBL document CHEMBL2401696, “Stereoselective synthesis and anti-proliferative effects on prostate cancer evaluation of 5-substituted-3,4-diphenylfuran-2-ones” (Eur J Med Chem, 2013).

Experiments:
PC-3 [1] = test: Antiproliferative activity against human PC3 cells expressing SKP2 after 72 hrs by MTT assay; format: functional, cell-based; details: PC-3, 72 h
In short: (§1)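 Cells (PC3 and its PCDNA- and SKP2-transfected lines, DU145) grown in RPMI 1640 with 10% FBS; G418 added for transfected lines. Exponential cells seeded 1 × 10⁴/well, 24 h at 37 °C, then fresh medium with compounds at several concentrations for 72 h. MTT 1–3 h at 37 °C, dissolved in 4% HCl/96% isopropanol, absorbance 570 nm. Triplicate per concentration; IC50 from dose–response curves.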

PC-3 [2] = test: Antiproliferative activity against human PC3 cells expressing PCDNA after 72 hrs by MTT assay; format: functional, cell-based; details: PC-3, 72 h; in short: as §1

SMILES	IC50 (PC-3 [1])	IC50 (PC-3 [2])
COc1cc(/C=C2\OC(=O)C(c3ccccc3Cl)=C2c2ccc(S(C)(=O)=O)cc2)cc(OC)c1OC	> 50 µM	> 50 µM
CS(=O)(=O)c1ccc(C2=C(c3ccccc3Cl)C(=O)O/C2=C\c2ccc3c(c2)OCO3)cc1	> 50 µM	> 50 µM
CS(=O)(=O)c1ccc(C2=C(c3ccccc3)C(=O)O/C2=C\c2cccc3ccccc23)cc1	> 50 µM	> 50 µM
CC(C)=C1OC(=O)C(c2ccc(F)cc2)=C1c1ccc(S(C)(=O)=O)cc1	> 50 µM	> 50 µM
CS(=O)(=O)c1ccc(C2=C(c3ccccc3Cl)C(=O)O/C2=C\c2ccc(F)cc2)cc1	> 50 µM	> 50 µM
CS(=O)(=O)c1ccc(C2=C(c3ccc(F)cc3)C(=O)O/C2=C\c2ccco2)cc1	> 50 µM	> 50 µM
CS(=O)(=O)c1ccc(C2=C(c3ccccc3Cl)C(=O)O/C2=C\c2ccc(Br)cc2)cc1	> 50 µM	> 50 µM
CS(=O)(=O)c1ccc(C2=C(c3ccc(F)cc3)C(=O)O/C2=C\c2ccc3c(c2)OCO3)cc1	> 50 µM	> 50 µM
CS(=O)(=O)c1ccc(C2=C(c3ccccc3)C(=O)O/C2=C\c2ccccc2)cc1	> 90 µM	> 90 µM
CS(=O)(=O)c1ccc(C2=C(c3ccc(F)cc3)C(=O)O/C2=C\c2ccc(F)cc2)cc1	> 50 µM	> 50 µM
COc1cc(/C=C2\OC(=O)C(c3ccccc3)=C2c2ccc(S(C)(=O)=O)cc2)cc(OC)c1OC	> 100 µM	> 90 µM
CS(=O)(=O)c1ccc(C2=C(c3ccccc3Cl)C(=O)O/C2=C\c2cccc3ccccc23)cc1	> 50 µM	> 50 µM
O=c1[nH]cc(F)c(=O)[nH]1 [FLUOROURACIL]		31.4 µM
CS(=O)(=O)c1ccc(C2=C(c3ccccc3Cl)C(=O)O/C2=C\c2ccccc2Cl)cc1	> 50 µM	> 50 µM
CC(C)=C1OC(=O)C(c2ccccc2)=C1c1ccc(S(C)(=O)=O)cc1	> 50 µM	> 50 µM
CS(=O)(=O)c1ccc(C2=C(c3ccc(F)cc3)C(=O)O/C2=C\c2ccc(Br)cc2)cc1	> 50 µM	> 50 µM
CS(=O)(=O)c1ccc(C2=C(c3ccc(F)cc3)C(=O)O/C2=C\c2ccccc2)cc1	> 50 µM	> 50 µM
CS(=O)(=O)c1ccc(C2=C(c3ccc(F)cc3)C(=O)O/C2=C\c2ccccc2Cl)cc1	> 50 µM	> 50 µM
CS(=O)(=O)c1ccc(C2=C(c3ccccc3Cl)C(=O)O/C2=C\c2ccco2)cc1	> 50 µM	> 50 µM
CN(C)c1ccc(/C=C2\OC(=O)C(c3ccccc3)=C2c2ccc(S(C)(=O)=O)cc2)cc1	> 50 µM	> 50 µM
CC(C)=CCC/C(C)=C\C=C1/OC(=O)C(c2ccccc2)=C1c1ccc(S(C)(=O)=O)cc1	> 50 µM	> 50 µM
